Measured values reported in ChEMBL document CHEMBL4138055, “Determination and reduction of translocator protein (TSPO) ligand rs6971 discrimination” (Medchemcomm, 2017).

Legend:
HEK-293T [1] = assay: Cytotoxicity against HEK293T cells expressing human wild type TSPO assessed as decrease in cell viability after 48 hrs by CellTiter blue assay; assay type: functional, cell-based
Procedure, shortened: (§1)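 Stable TSPO WT or A147T 293T cells at 8.75 × 10³ cells/well on poly-L-lysine-coated plates, exposed next day to vehicle or compound (1–100 μM) for 48 h. CellTiter Blue (resazurin to resorufin) added for 4 h at 37 °C, fluorescence read at Ex560/Em590 nm.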

HEK-293T [2] = assay: Cytotoxicity against HEK293T cells expressing human TSPO A147T mutant assessed as decrease in cell viability after 48 hrs by CellTiter blue assay; assay type: functional, cell-based; procedure, shortened: as §1
HEK-293T [3] = assay: Antiproliferative activity against HEK293T cells expressing human wild type TSPO after 48 hrs by BrdU incorporation assay; assay type: functional, cell-based
Procedure, shortened: (§2)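 293T cells stably expressing human TSPO WT or A147T (lentiviral, puromycin-selected) seeded at 8.75 × 10³ cells/well on poly-L-lysine-coated plates, treated next day with vehicle or compound (1–100 μM) for 48 h. BrdU added for 4 h at 37 °C, incorporation detected by ELISA, absorbance read at 450 nm.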

HEK-293T [4] = assay: Antiproliferative activity against HEK293T cells expressing human TSPO A147T mutant after 48 hrs by BrdU incorporation assay; assay type: functional, cell-based; procedure, shortened: as §2
Homo sapiens = species: Homo sapiens; assay: Selectivity ratio of Ki for human TSPO A147T mutant to Ki for human wild type TSPO
Translocator protein [5] = target: T1, Translocator protein (Homo sapiens, UniProt P30536); assay: Displacement of [3H]PK11195 from human wild type TSPO expressed in HEK293T cell membranes after 90 mins by scintillation counting method
T1 sequence (P30536 whole entry): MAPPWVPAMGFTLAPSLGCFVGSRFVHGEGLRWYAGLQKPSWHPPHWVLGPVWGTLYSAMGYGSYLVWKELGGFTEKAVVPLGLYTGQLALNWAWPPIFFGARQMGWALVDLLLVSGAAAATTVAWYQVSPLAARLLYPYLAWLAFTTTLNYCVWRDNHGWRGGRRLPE

[6] = Selectivity ratio of IC50 for HEK293T cells expressing human TSPO A147T mutant assessed as decrease in cell viability to IC50 for HEK293T cells expressing human wild type TSPO assessed as decrease in cell viability; assay type: functional
Translocator protein [7] = target: T1, Translocator protein; assay: Ratio of Ki for displacement of [3H]PK11195 from human brain TSPO isolated from low affinity binder patient to Ki for [3H]PK11195 from human brain TSPO isolated from high affinity binder patient
[8] = Selectivity ratio of IC50 for HEK293T cells expressing human TSPO A147T mutant assessed as decrease in cell proliferation to IC50 for HEK293T cells expressing human wild type TSPO assessed as decrease in cell proliferation; assay type: functional

Row | Structure (SMILES) | IC50 (HEK-293T [1]) | IC50 (HEK-293T [2]) | IC50 (HEK-293T [3]) | IC50 (HEK-293T [4]) | Ratio Ki (Homo sapiens) | Ki (Translocator protein [5]) | Ratio IC50 [6] | Ratio Ki (Translocator protein [7]) | Ratio IC50 [8]
1 | CCN(CC)C(=O)Cc1c(-c2ccc(OC)cc2)nn2c(C)cc(C)nc12 | > 100 µM | > 100 µM | > 100 µM | > 100 µM | – | – | – | – | –
2 | CCC(C)N(C)C(=O)c1cc2ccccc2c(-c2ccccc2Cl)n1 (centres undefined) [PK-11195] | 67.4 µM | 69.2 µM | > 100 µM | > 100 µM | – | – | – | – | –
3 | CCN(CC)C(=O)Cn1c2ccccc2c2cc(-c3ccccc3OC)ccc21 | – | – | – | – | 5.4 | 0.0254 µM | – | – | –
4 | CCN(CC)C(=O)Cn1c2ccccc2c2ccccc21 | – | – | – | – | 5.9 | 0.0301 µM | – | – | –
5 | CCN(Cc1ccccc1)C(=O)Cn1c(=O)n(C)c2cnc(-c3ccccc3)nc21 | 29.5 µM | 26.2 µM | > 100 µM | > 100 µM | 4.9 | 0.0064 µM | 0.9 | 12.6 | –
6 | CCN(CC)C(=O)Cn1c2ccccc2c2cc(Br)ccc21 | – | – | – | – | 5.1 | 0.0315 µM | – | – | –
7 | CCN(CC)C(=O)Cn1c2ccccc2c2cc(-c3ccc(OC)cc3)ccc21 | – | – | – | – | 3.2 | 0.0289 µM | – | – | –
8 | CCN(CC)C(=O)Cn1c2ccccc2c2cc(-c3ccccc3)ccc21 | 23.7 µM | 22.9 µM | 50.5 µM | 47.1 µM | 5.1 | 0.0316 µM | 1 | – | 0.9
9 | CCN(Cc1ccccc1)C(=O)Cn1c2ccccc2c2ccccc21 | > 100 µM | > 100 µM | > 100 µM | > 100 µM | 5 | 0.0916 µM | – | – | –
10 | CCN(Cc1ccccc1)C(=O)Cn1c2ccccc2c2cc(Br)ccc21 | – | – | – | – | – | 0.0543 µM | – | – | –
